Results on eight molecules are retold here after ChEMBL document CHEMBL1151850, “Triterpenoid saponins from Dianthus versicolor” (J Nat Prod, 2009).

The subject of one assay is HFL1. Put plainly: Cytotoxicity against human HFL1 cells after 24 hrs by MTT assay. In kind it is cell-based. Conditions: HFL1, 24 h. In short, it runs like this: (§1)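 Grown in DMEM with 10% fetal calf serum, 2 mM L-glutamine and penicillin/streptomycin at 37 °C, 5% CO2. 10^4 cells/well adhered 24 h before serial dilutions were added (DMSO stock diluted in medium, final DMSO <1%), in parallel triplicate wells. After 24 h exposure, MTT added for 4 h. Formazan dissolved in DMSO; viability read as absorbance at 570 nm.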
A general note: Formazan colour is commonly taken as a measure of viable cells.

A short description of assay [1]: Cytotoxicity against human BGC803 cells after 24 hrs by MTT assay. In kind it is functional, cell-based. Conditions: BGC803, 24 h. The method in brief: (§2)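 Cells kept at 37 °C, 5% CO2 in RPMI-1640 with 10% fetal calf serum, subcultured twice weekly. Plated at 10^4 cells/well and allowed to adhere 24 h. Serial dilutions added from DMSO stock diluted in RPMI-1640, final DMSO below 1%, triplicate wells. After 24 h, MTT added for 4 h. Formazan dissolved in DMSO, absorbance read at 570 nm.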

The test system of the next assay is MCF7. As to the kind of experiment: Cytotoxicity against human MCF7 cells after 24 hrs by MTT assay. The class given is functional, cell-based. Conditions: MCF7, 24 h. In short, it runs like this:
as §1

A short description of assay [2]: Cytotoxicity against human EVC304 cells after 24 hrs by MTT assay. The class given is cell-based. Conditions: EVC304, 24 h. In short, it runs like this:
as §2

The next assay relates to HepG2. Put plainly: Cytotoxicity against human HepG2 cells after 24 hrs by MTT assay. The class given is functional, cell-based. The settings on record: HepG2, 24 h. The method in brief: as §1

The IC50 is the concentration needed to halve the response being measured. Low values mean higher potency, high ones lower potency.

For `CC1(C)CC[C@]2(C(=O)O[C@@H]3O[C@H](CO[C@@H]4O[C@H](COC(=O)C[C@@](C)(O)CC(=O)O)[C@@H](O)[C@H](O)[C@H]4O[C@@H]4O[C@H](CO)[C@@H](O)[C@H](O)[C@H]4O)[C@@H](O)[C@H](O)[C@H]3O)[C@H](O)C[C@]3(C)C(=CC[C@@H]4[C@@]5(C)CC[C@H](O)[C@@](C)(C(=O)O[C@@H]6O[C@H](CO)[C@@H](O)[C@H](O)[C@H]6O)[C@@H]5CC[C@]43C)[C@@H]2C1` [DIANVERSICOSIDE A], the IC50 was 2.8 µM in the assay on HFL1; 6.2 µM in assay [1]; above 10 µM with MCF7; 8.4 µM in assay [2]; above 10 µM in the assay on HepG2.

On to `CC1(C)CC[C@]2(C(=O)O[C@@H]3O[C@H](CO[C@@H]4O[C@H](COC(=O)C[C@@](C)(O)CC(=O)O)[C@@H](O)[C@H](O)[C@H]4O[C@@H]4O[C@H](CO)[C@@H](O)[C@H](O)[C@H]4O)[C@@H](O)[C@H](O[C@@H]4O[C@H](CO)[C@@H](O)[C@H](O)[C@H]4O)[C@H]3O)[C@H](O)C[C@]3(C)C(=CC[C@@H]4[C@@]5(C)CC[C@H](O)[C@@](C)(C(=O)O)[C@@H]5CC[C@]43C)[C@@H]2C1` [DIANVERSICOSIDE B], for which the IC50 with HFL1 is 3.1 µM; in assay [1], 5.7 µM; in the assay on MCF7, above 10 µM; in assay [2], 7.7 µM; in the assay on HepG2, above 10 µM.

With `CC1(C)CC[C@]2(C(=O)O[C@@H]3O[C@H](CO[C@@H]4O[C@H](COC(=O)C[C@@](C)(O)CC(=O)O)[C@@H](O)[C@H](O)[C@H]4O[C@@H]4O[C@H](CO)[C@@H](O)[C@H](O)[C@H]4O)[C@@H](O)[C@H](O[C@@H]4O[C@H](CO)[C@@H](O)[C@H](O)[C@H]4O)[C@H]3O)CC[C@]3(C)C(=CC[C@@H]4[C@@]5(C)CC[C@H](O)[C@@](C)(C(=O)O)[C@@H]5CC[C@]43C)[C@@H]2C1` [DIANVERSICOSIDE D], the IC50 in the assay on HFL1 was 3.4 µM; in assay [1], 2.9 µM; in the assay with MCF7 it was above 10 µM; in assay [2], 3.9 µM; with HepG2 it was above 10 µM.

In the case of `CC1(C)CC[C@]2(C(=O)O[C@@H]3O[C@H](CO[C@@H]4O[C@H](CO)[C@@H](O)[C@H](O)[C@H]4O[C@@H]4O[C@H](CO)[C@@H](O)[C@H](O)[C@H]4O)[C@@H](O)[C@H](O[C@@H]4O[C@H](CO)[C@@H](O)[C@H](O)[C@H]4O)[C@H]3O)[C@H](O)C[C@]3(C)C(=CC[C@@H]4[C@@]5(C)CC[C@H](O)[C@@](C)(C(=O)O[C@@H]6O[C@H](CO)[C@@H](O)[C@H](O)[C@H]6O)[C@@H]5CC[C@]43C)[C@@H]2C1` [DIANVERSICOSIDE E], the IC50 with HFL1 was 3.5 µM; in assay [1] it was 7.4 µM; with MCF7, above 10 µM; in assay [2], 9.1 µM; in the assay with HepG2 it was above 10 µM.

In the case of `CC1(C)CC[C@]2(C(=O)O[C@@H]3O[C@H](CO[C@@H]4O[C@H](CO)[C@@H](O)[C@H](O)[C@H]4O[C@@H]4O[C@H](CO)[C@@H](O)[C@H](O)[C@H]4O)[C@@H](O)[C@H](O)[C@H]3O)[C@H](O)C[C@]3(C)C(=CC[C@@H]4[C@@]5(C)CC[C@H](O)[C@@](C)(C(=O)O[C@@H]6O[C@H](CO)[C@@H](O)[C@H](O)[C@H]6O)[C@@H]5CC[C@]43C)[C@@H]2C1` [DIANVERSICOSIDE F], the IC50 in the assay with HFL1 is 4.4 µM; in assay [1], 9.7 µM; in the assay on MCF7, above 10 µM; in assay [2], 9.6 µM; with HepG2, above 10 µM.

With `CC1(C)CC[C@]2(C(=O)O[C@@H]3O[C@H](CO[C@@H]4O[C@H](CO)[C@@H](O)[C@H](O)[C@H]4O[C@@H]4O[C@H](CO)[C@@H](O)[C@H](O)[C@H]4O)[C@@H](O)[C@H](O[C@@H]4O[C@H](CO)[C@@H](O)[C@H](O)[C@H]4O)[C@H]3O)CC[C@]3(C)C(=CC[C@@H]4[C@@]5(C)CC[C@H](O[C@@H]6OC[C@H](O)[C@H](O)[C@H]6O)[C@@](C)(C(=O)O)[C@@H]5CC[C@]43C)[C@@H]2C1` [DIANVERSICOSIDE G], the IC50 in the assay on HFL1 is 3.3 µM; in assay [1], 6.8 µM; in the assay with MCF7, above 10 µM; in assay [2], 6.2 µM; in the assay with HepG2, above 10 µM.

For the molecule `CC1(C)CC[C@]2(C(=O)O[C@@H]3O[C@H](CO[C@@H]4O[C@H](CO)[C@@H](O)[C@H](O)[C@H]4O[C@@H]4O[C@H](CO)[C@@H](O)[C@H](O)[C@H]4O)[C@@H](O)[C@H](O[C@@H]4O[C@H](CO)[C@@H](O)[C@H](O)[C@H]4O)[C@H]3O)CC[C@]3(C)C(=CC[C@@H]4[C@@]5(C)CC[C@H](O)[C@@](C)(C(=O)O)[C@@H]5CC[C@]43C)[C@@H]2C1` [VACCAROID A], the IC50 is 7.8 µM with HFL1; 5.3 µM in assay [1]; above 10 µM in the assay on MCF7; 4.1 µM in assay [2]; above 10 µM in the assay with HepG2.

With `CC1(C)CC[C@]2(C(=O)O)CC[C@]3(C)C(=CC[C@@H]4[C@@]5(C)CC[C@H](O)[C@@](C)(C(=O)O[C@@H]6O[C@H](CO[C@@H]7O[C@H](CO)[C@@H](O)[C@H](O)[C@H]7O[C@@H]7O[C@H](CO)[C@@H](O)[C@H](O)[C@H]7O)[C@@H](O)[C@H](O[C@@H]7O[C@H](CO)[C@@H](O)[C@H](O)[C@H]7O)[C@H]6O)[C@@H]5CC[C@]43C)[C@@H]2C1` [VACCAROID C], the IC50 is 3.8 µM in the assay on HFL1; 9.4 µM in assay [1]; above 10 µM in the assay on MCF7; 8.7 µM in assay [2]; above 10 µM with HepG2.
